Reference: ChEMBL document CHEMBL5149988, “Structure-Based Design of Selective Salt-Inducible Kinase Inhibitors” (J Med Chem, 2021)

Assay: Metabolic stability in Sprague-Dawley rat liver microsomes assessed as parent compound remaining incubated for 1 hrs by HPLC analysis
Type: ADME, Microsome
Conditions: read-out: Stability
In short: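 Rat (Sprague-Dawley) activated liver microsome mix; compound incubated at 37 °C and sampled at 0, 15, 30 and 60 min. Unmetabolized parent quantified by HPLC.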

For `CNc1ncc2cc(-c3ccc(-c4ncccc4F)cc3Cl)c(=O)n(C[C@H]3OC[C@H](N)CO3)c2n1`, which remaining at 1 h is on record?
Its remaining at 1 h is > 90%.
